Results from ChEMBL document CHEMBL1221254, “Succinic acid amides as P2-P3 replacements for inhibitors of interleukin-1beta converting enzyme (ICE or caspase 1)” (Bioorg Med Chem Lett, 2010).

Tests used:
[1] = Oral bioavailability in Wistar rat at 25 mg/kg; assay type: ADME, organism-based; conditions: in vivo
How it was run: (§1)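 Wistar rats received 25 mg/kg orally in a vehicle of 10% DMSO, 11.25% Trappsol and D5W. Compound was measured in blood by LC/MS.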

[2] = Selectivity ratio of human ICE to caspase 3
[3] = Selectivity ratio of human ICE to caspase 6
Homo sapiens = species on record: Homo sapiens; assay: Half life in human plasma
[4] = Selectivity ratio of human ICE to caspase 4
[5] = Selectivity ratio of human ICE to caspase 8
[6] = Half life in Wistar rat at 25 mg/kg, po; assay type: ADME, organism-based; set-up: dose 25 mg/kg, route oral; conditions: in vivo; how it was run: as §1

SMILES | bioavailability [1] [%] | Selectivity ratio [2] | Selectivity ratio [3] | half-life (Homo sapiens) [h] | Selectivity ratio [4] | Selectivity ratio [5] | half-life [6] [h]
CCCO[C@H]1OC(=O)C[C@@H]1NC(=O)[C@@H](CC(=O)NCCc1cccc2ncccc12)C(C)C | 35 | > 200 | > 200 | 10 | > 200 | > 200 | 
CCCO[C@@H]1OC(=O)C[C@@H]1NC(=O)[C@@H](CC(=O)NCCc1cccc2ncccc12)C(C)C | 9 | > 200 | > 200 | 2 | > 200 | > 200 | 
CCO[C@@H]1OC(=O)CC1NC(=O)[C@@H]1CCCN2C(=O)CC[C@H](NC(=O)c3nccc4ccccc34)C(=O)N12 (some centres undefined) |  | > 200 | > 200 |  | > 200 | > 200 | 0.87
CCOC1OC(=O)C[C@@H]1NC(=O)[C@@H](CC(=O)NCCc1cccc2ncccc12)C(C)C (some centres undefined) |  | > 200 | > 200 |  | > 200 | > 200 | 0.87
CC(C)[C@H](CC(=O)NCCc1cccc2ncccc12)C(=O)N[C@H]1CC(=O)O[C@@H]1OC1CCCC1 | 5 | > 200 | > 200 | 5.1 | > 200 | > 200 | 
CCOC1OC(=O)C[C@@H]1NC(=O)[C@@H](CC(=O)NCCn1c(C)nc2ccccc21)C(C)C (some centres undefined) |  | > 200 | > 200 |  | > 200 | > 200 | 1.6
CCOC1OC(=O)C[C@@H]1NC(=O)[C@@H](CC(=O)NCCc1c(C)[nH]c2ccccc12)C(C)C (some centres undefined) |  | > 200 | > 200 |  | > 200 | > 200 | 1.27
CCO[C@@H]1OC(=O)C[C@@H]1NC(=O)[C@@H](CC(=O)NCCc1cccc2ncccc12)C(C)C | 25 | > 200 | > 200 | 0.87 | > 200 | > 200 | 
